In assay [1] the target is DNA topoisomerase 2-alpha (Homo sapiens) (UniProt P11388). Description: Inhibition of human Topo 2-mediated relaxation of supercoiled pBR322 plasmid at 25 to 50 uM after 30 mins by agarose gel electrophoresis.
A short description of assay [2]: Cytotoxicity against human HL60 cells after 48 hrs by MTT assay. Conditions: HL-60, 48 h. In kind it is functional, cell-based. Put shortly: (§1)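 Cells seeded 1 × 10^4 per well and incubated overnight, then given compound at 0–50 µM for 48 h. MTT added (20 µL of 5 mg/mL stock) for 4 h at 37 °C; formazan dissolved in DMSO, absorbance read at 570 nm. Triplicates; IC50 from mean OD versus concentration curves.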
Background: Formazan colour is commonly taken as a measure of viable cells.

The test system of a further assay is K562. Put plainly: Cytotoxicity against human K562 cells after 48 hrs by MTT assay. Conditions: K562, 48 h. In kind it is functional, cell-based. Summed up: as §1
Another assay has as its system HeLa. Description: Cytotoxicity against human HeLa cells after 48 hrs by MTT assay. Type of assay: functional, cell-based. Summed up:
as §1

For another assay, the system named is A549. Put plainly: Cytotoxicity against human A549 cells after 48 hrs by MTT assay. The following applies: A549, 48 h. In kind it is functional, cell-based. Put shortly:
as §1

Assay [3] deals with T1, DNA topoisomerase 1 (Homo sapiens) (UniProt P11387).
T1 sequence (whole entry): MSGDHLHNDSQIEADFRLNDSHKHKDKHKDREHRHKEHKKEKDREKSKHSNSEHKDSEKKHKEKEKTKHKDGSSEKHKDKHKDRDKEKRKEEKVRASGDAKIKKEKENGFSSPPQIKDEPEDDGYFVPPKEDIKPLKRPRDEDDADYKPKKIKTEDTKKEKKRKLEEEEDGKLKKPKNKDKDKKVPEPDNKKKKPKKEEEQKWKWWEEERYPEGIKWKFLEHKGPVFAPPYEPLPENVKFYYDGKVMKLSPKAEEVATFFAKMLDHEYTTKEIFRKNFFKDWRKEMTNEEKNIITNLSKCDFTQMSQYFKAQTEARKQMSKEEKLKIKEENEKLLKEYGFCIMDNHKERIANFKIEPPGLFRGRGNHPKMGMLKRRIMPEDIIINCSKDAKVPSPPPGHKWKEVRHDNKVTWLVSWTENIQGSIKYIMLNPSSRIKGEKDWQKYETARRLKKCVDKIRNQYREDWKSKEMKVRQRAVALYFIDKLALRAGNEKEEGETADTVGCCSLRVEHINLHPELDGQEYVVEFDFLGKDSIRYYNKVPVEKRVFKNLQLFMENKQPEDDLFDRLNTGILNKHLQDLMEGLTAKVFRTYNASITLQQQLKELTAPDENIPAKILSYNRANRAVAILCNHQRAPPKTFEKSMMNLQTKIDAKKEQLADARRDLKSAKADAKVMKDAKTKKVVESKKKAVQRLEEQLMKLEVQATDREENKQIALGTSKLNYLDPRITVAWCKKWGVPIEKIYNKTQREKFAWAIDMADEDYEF
Description: Inhibition of Topo 1 (unknown origin)-mediated relaxation of supercoiled pBR322 plasmid at 25 uM after 30 mins by agarose gel electrophoresis. Summed up:
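Topo I with supercoiled pBR322 and compound, 30 min at 37 °C. Stopped with SDS/bromophenol blue/glycerol dye; run on 1% agarose gel in TAE for 1 h and stained with Gel Red.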

For assay [4], the target named is DNA topoisomerase 2-alpha (Homo sapiens) (UniProt P11388). Put plainly: Inhibition of human Topo 2-mediated relaxation of supercoiled pBR322 plasmid at 25 uM after 30 mins by agarose gel electrophoresis.
For assay [5] the target is unchanged. Description: Inhibition of human Topo 2 ATPase domain expressed in yeast BCY123 strain at 25 uM after 1 hr by nonisotopic malachite green assay. Put shortly: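 Human Topo II ATPase domain overexpressed in yeast BCY123 and purified. Assay buffer: 100 mM Tris-HCl pH 7.4, 20 mM KCl, 6 mM MgCl2. Reaction of 25 µL with compound, started with 1 mM ATP, 1 h at 37 °C. Phosphate detected with malachite green at OD620. No-enzyme background set as 100% inhibition and enzyme-only as 0%.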

Active and inactive are the calls of the source. The rule behind the calls is not given here. A value given as a limit tells only on which side of the number the result lay.

By IC50 is commonly meant the midpoint of a concentration-inhibition curve. Low values mean greater potency, high ones weaker potency. As usually defined, the inhibition is the share of the control response that was lost under treatment. Read a high inhibition as a response far below the control.

DNA topoisomerase 2-alpha (Homo sapiens), sequence (P11388 whole entry, the tested form may be a part): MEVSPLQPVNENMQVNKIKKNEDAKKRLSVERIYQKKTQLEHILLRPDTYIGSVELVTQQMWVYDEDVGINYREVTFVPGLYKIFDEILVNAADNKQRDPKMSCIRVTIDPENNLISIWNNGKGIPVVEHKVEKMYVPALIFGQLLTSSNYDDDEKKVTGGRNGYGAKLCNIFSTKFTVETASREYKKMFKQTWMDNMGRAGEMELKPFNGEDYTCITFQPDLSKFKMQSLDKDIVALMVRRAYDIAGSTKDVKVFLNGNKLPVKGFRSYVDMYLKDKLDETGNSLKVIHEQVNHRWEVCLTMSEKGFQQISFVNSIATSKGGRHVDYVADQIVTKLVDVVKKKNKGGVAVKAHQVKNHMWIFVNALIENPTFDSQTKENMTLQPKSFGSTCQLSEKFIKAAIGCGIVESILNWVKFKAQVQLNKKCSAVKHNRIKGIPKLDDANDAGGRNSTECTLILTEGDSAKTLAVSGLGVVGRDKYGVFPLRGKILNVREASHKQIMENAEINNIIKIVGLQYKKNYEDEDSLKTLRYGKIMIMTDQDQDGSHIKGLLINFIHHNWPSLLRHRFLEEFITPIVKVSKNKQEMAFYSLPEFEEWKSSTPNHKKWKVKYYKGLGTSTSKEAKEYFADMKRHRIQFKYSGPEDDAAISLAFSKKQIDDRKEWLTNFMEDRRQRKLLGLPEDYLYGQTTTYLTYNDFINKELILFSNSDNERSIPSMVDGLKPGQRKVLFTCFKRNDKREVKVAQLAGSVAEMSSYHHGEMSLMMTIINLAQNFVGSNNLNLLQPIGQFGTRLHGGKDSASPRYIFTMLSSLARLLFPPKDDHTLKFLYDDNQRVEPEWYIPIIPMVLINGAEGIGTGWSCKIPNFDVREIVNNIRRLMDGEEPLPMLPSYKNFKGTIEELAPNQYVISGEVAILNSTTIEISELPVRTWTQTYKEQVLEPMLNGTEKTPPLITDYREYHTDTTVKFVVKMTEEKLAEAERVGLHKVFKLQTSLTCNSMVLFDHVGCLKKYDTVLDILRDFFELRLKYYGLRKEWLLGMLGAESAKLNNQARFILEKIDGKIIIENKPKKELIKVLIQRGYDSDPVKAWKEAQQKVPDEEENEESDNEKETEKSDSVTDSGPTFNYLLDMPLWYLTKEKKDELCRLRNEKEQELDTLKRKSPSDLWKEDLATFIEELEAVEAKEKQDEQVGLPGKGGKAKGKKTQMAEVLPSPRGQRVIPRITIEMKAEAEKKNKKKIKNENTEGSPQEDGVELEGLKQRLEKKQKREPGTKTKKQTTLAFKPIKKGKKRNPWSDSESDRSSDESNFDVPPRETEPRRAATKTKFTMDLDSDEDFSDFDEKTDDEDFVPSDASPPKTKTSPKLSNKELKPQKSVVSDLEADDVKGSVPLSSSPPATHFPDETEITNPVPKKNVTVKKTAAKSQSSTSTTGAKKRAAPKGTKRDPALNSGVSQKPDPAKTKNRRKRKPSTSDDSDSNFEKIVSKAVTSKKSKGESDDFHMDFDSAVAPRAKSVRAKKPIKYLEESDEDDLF

As to `CCCn1c2cc(=O)c3ccccc3c-2nc2ccccc21`, in assay [1], the “Topo 2 inhibition (active/not active)” value is “inactive”. The IC50 in assay [2] is 32100 nM; with K562, over 40 µM; in the assay with HeLa, over 50 µM; in the assay on A549, over 50 µM.
`COc1ccc2c(c1)nc1c3ccccc3c(=O)cc-1n2CCCN(C)C`: the “Topo I relaxation inhibition (active/not active)” value in assay [3] is “inactive”. Further, the IC50 in assay [2] stood at 960 nM; in the assay on K562, 20.2 µM; in the assay with HeLa, 24.9 µM; in the assay with A549, 25.9 µM.
Take `O=c1cc2n(CCCN3CCCCC3)c3ccccc3nc-2c2ccccc12`: the “Topo I relaxation inhibition (active/not active)” value in assay [3] is “inactive”. In addition, the “Topo 2 inhibition (active/not active)” value in assay [1] was “Active”. The IC50 worked out at 520 nM in assay [2], 10.3 µM in the assay on K562, 27.4 µM in the assay with HeLa and 33 µM in the assay on A549.
In the case of `O=c1cc2n(CCCN3CCCCC3)c3ncccc3nc-2c2ccccc12`, the “Topo I relaxation inhibition (active/not active)” value in assay [3] was “inactive”. Besides, in assay [4], the “Topo 2 inhibition (active/not active)” value is “inactive”. For the same compound, the IC50 in assay [2] was 630 nM; in the assay with K562 it was 38.4 µM; in the assay on HeLa, 20.4 µM; in the assay on A549, 19.9 µM.
Take `CN(C)CCCn1c2cc(=O)c3ccccc3c-2nc2cc(Cl)ccc21`: the IC50 came out at 1080 nM in assay [2], 20.4 µM with K562, 29.6 µM with HeLa and 38.4 µM with A549.
For `COc1ccc2c(=O)cc3n(CCCN(C)C)c4ccccc4nc-3c2c1`, the “Topo I relaxation inhibition (active/not active)” value in assay [3] is “Active”. Further, the “Topo 2 inhibition (active/not active)” value in assay [4] is “Active”. In addition, the IC50 in assay [2] was 220 nM; with K562 it was 7.13 µM; in the assay on HeLa it was 29.9 µM; in the assay with A549, 33 µM.
`O=c1cc2n(CCCN3CCOCC3)c3ccccc3nc-2c2ccccc12`: the IC50 in assay [2] was 1280 nM; with K562 it was 25.2 µM; in the assay on HeLa, over 50 µM; with A549 it was 45.4 µM.
For `COc1ccc2c3nc4ccccc4n(CCCN(C)C)c-3cc(=O)c2c1`, in assay [3], the “Topo I relaxation inhibition (active/not active)” value was “inactive”. For the same compound, the IC50 in assay [2] came to 150 nM; in the assay on K562, 6.12 µM; with HeLa it was 28.4 µM; with A549, 24.6 µM.
With `CN1CCN(CCCn2c3cc(=O)c4ccccc4c-3nc3ccccc32)CC1`, the IC50 was 1220 nM in assay [2], 24 µM in the assay with K562, 26.7 µM with HeLa and 23.6 µM with A549.
On the same counts, the results for `COc1ccc2c3nc4ccccc4n(CCN(C)C)c-3cc(=O)c2c1` are 2850 nM, 18.4 µM, 18.9 µM and 38.5 µM.
On to `CN(C)CCCn1c2cc(=O)c3ccccc3c-2nc2ccccc21`, for which, in assay [3], the “Topo I relaxation inhibition (active/not active)” value was “Active”. In assay [1], the “Topo 2 inhibition (active/not active)” value was “Active”. In addition, the IC50 in assay [2] came to 210 nM; in the assay with K562, 5.93 µM; with HeLa, 8.41 µM; with A549, 13.5 µM.
On to `COc1cc([C@@H]2c3cc4c(cc3[C@@H](O[C@@H]3O[C@@H]5CO[C@@H](C)O[C@H]5[C@H](O)[C@H]3O)[C@H]3COC(=O)[C@H]23)OCO4)cc(OC)c1O` [ETOPOSIDE], for which the IC50 in assay [2] turned out to be 60 nM; in the assay on K562, 1.64 µM; in the assay on HeLa it was 0.54 µM; in the assay on A549, 8.91 µM.
For the compound `CCN(CC)CCn1c2cc(=O)c3ccccc3c-2nc2ccccc21`, the IC50 is 310 nM in assay [2], 25.6 µM in the assay on K562, 25.4 µM with HeLa and 29.2 µM in the assay with A549.
With `CN1CCN(CCn2c3cc(=O)c4ccccc4c-3nc3ccccc32)CC1`, in assay [3], the “Topo I relaxation inhibition (active/not active)” value was “Active”. For the same compound, the IC50 in assay [2] is 380 nM; in the assay with K562, 21.6 µM; in the assay with HeLa, 28.9 µM; in the assay on A549, 25.3 µM.
Take `CCN(CC)CCCCn1c2cc(=O)c3ccccc3c-2nc2ccccc21`: the IC50 in assay [2] stood at 220 nM; with K562 it was 26 µM; with HeLa, 29.4 µM; in the assay with A549, 18.9 µM.
In the case of `COc1ccc2c(c1)nc1c3ccc(OC)cc3c(=O)cc-1n2CCCN(C)C`, the “Topo I relaxation inhibition (active/not active)” value in assay [3] is “inactive”. In addition, the IC50 came to 650 nM in assay [2], 22 µM in the assay with K562, 6.52 µM with HeLa and 34.5 µM in the assay on A549.
Consider `CCN(CC)CCCn1c2cc(=O)c3ccccc3c-2nc2ccccc21`, for which the IC50 is 1500 nM in assay [2], 24.8 µM in the assay on K562, 44.5 µM in the assay with HeLa and 37.4 µM with A549.
As to `CN(C)CCn1c2cc(=O)c3ccccc3c-2nc2ccccc21`, the “Topo I relaxation inhibition (active/not active)” value in assay [3] is “Active”. In addition, the “Topo 2 inhibition (active/not active)” value in assay [1] is “Active”. Moreover, the IC50 in assay [2] is 310 nM; in the assay with K562, 24.6 µM; with HeLa, 9.91 µM; with A549 it was 22.3 µM.
On to `CN(C)CCCn1c2cc(=O)c3ccccc3c-2nc2cccnc21`, for which, in assay [3], the “Topo I relaxation inhibition (active/not active)” value was “inactive”. In addition, the “Topo 2 inhibition (active/not active)” value in assay [4] was “inactive”. Further, the IC50 in assay [2] came out at 620 nM; in the assay on K562, 36.8 µM; in the assay with HeLa, 4.52 µM; with A549 it was 20.4 µM.
In turn, `O=C1C=CC(=O)c2ccccc21` came in with an inhibition in assay [5] of 56%.
Consider `CCN(CC)CCCn1c2cc(=O)c3cc(OC)ccc3c-2nc2ccccc21`, for which the “Topo I relaxation inhibition (active/not active)” value in assay [3] was “inactive”. Also, the IC50 in assay [2] amounted to 230 nM; with K562, 22 µM; in the assay on HeLa, 25.9 µM; in the assay with A549, 22.9 µM.
On the same counts, the results for `COc1ccc2nc3c4ccccc4c(=O)cc-3n(CCCN(C)C)c2c1` are “Active”, 180 nM, 5.53 µM, 5.51 µM and 30.5 µM.
Turning to `O=c1cc2n(CCCN3CCCC3)c3ccccc3nc-2c2ccccc12`, the IC50 in assay [2] worked out at 220 nM; in the assay on K562, 25.2 µM; in the assay on HeLa, 30.3 µM; in the assay on A549, 35.7 µM.
Regarding `O=c1cc2n(CCN3CCOCC3)c3ccccc3nc-2c2ccccc12`, the IC50 is 6910 nM in assay [2], over 40 µM with K562, over 50 µM in the assay on HeLa and over 50 µM in the assay on A549.
For `COc1ccc2c3nc4cc(Cl)ccc4n(CCCN(C)C)c-3cc(=O)c2c1`, the half-maximal inhibitory concentration (IC50) in assay [2] came to 6430 nM; with K562, 22.8 µM; in the assay with HeLa it was 43 µM; in the assay with A549, 31.5 µM.
Turning to `O=c1cc2n(CCN3CCCCC3)c3ccccc3nc-2c2ccccc12`, in assay [3], the “Topo I relaxation inhibition (active/not active)” value was “inactive”. In addition, the “Topo 2 inhibition (active/not active)” value in assay [1] was “Active”. The IC50 in assay [2] was determined as 930 nM; in the assay on K562, 25.2 µM; in the assay on HeLa it was 32 µM; in the assay with A549, 37.3 µM.

The values above are taken from ChEMBL document CHEMBL3407378, “Design, synthesis and biological evaluation of novel 7-alkylamino substituted benzo[a]phenazin derivatives as dual topoisomerase I/II inhibitors” (Eur J Med Chem, 2015).
